The results in this text go back to ChEMBL document CHEMBL1129587, “(Carboxyalkyl)benzyl propargyl ethers as selective inhibitors of leukocyte-type 12-lipoxygenases” (J Med Chem, 1996).

The IC50 is the concentration at which inhibition is half-maximal. Read a low IC50 as inhibition by little substance.

The target of this experiment is T1, Arachidonate 12-lipoxygenase (Sus scrofa, UniProt P16469).
T1 sequence (P16469 whole entry): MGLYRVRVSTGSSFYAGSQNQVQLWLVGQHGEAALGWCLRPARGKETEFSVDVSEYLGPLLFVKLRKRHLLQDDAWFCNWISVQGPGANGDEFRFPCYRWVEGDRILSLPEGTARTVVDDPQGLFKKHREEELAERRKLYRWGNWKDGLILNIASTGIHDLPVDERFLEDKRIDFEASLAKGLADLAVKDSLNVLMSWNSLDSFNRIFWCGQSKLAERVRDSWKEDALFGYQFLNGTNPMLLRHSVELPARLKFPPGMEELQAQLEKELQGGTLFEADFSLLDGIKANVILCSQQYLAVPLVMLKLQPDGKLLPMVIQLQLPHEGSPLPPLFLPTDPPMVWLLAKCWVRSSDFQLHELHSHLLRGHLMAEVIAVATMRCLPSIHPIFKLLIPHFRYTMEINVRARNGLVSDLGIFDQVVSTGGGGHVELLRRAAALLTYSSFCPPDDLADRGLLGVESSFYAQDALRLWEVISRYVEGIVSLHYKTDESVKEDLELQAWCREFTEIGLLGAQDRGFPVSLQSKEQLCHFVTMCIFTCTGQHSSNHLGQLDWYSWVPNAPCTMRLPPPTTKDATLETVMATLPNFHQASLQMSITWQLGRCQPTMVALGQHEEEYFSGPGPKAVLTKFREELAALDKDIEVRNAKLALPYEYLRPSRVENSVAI
Description: Inhibitory activity against conversion of [1-14C]arachidonic acid to 12-HPETE and its reduction product 12-HETE by porcine leukocyte type 12-lipoxygenase. In a few lines:
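Porcine leukocyte cytosol (75 μg/mL) in 100 mM HEPES, 2 mM CaCl2, 1 mM MgCl2, pH 8.0. Inhibitor added in DMSO and preincubated with enzyme 5 min at 37 °C. [1-14C]arachidonic acid then added (5 μM final) and reacted 15 min. Mixture acidified, products extracted and separated by TLC, and 12-HETE conversion measured by radioactivity scanning. Incubations run in triplicate; IC50 determined from concentration series.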
`CCCCCCCCCCC#CCOCc1ccc(C(=O)O)cc1`: the IC50 was 0.06 µM.
`CCCCCC#CCCOCc1cccc(CCC(=O)O)c1` displayed an IC50 above 10 µM.
`CCCCCCCCC#CCSCc1cccc(CCC(=O)O)c1` registered a concentration for half-maximal inhibition (IC50) above 10 µM.
Under `CCCCCCCCCCC#CCOCc1ccc(CCCC(=O)O)cc1` stands above 10 µM; under `CCCCCCCCCCCCCCC#CCOCc1ccc(CCC(=O)O)cc1`, above 10 µM.
With `CCCCCCCCCC/C=C/COCc1ccc(CCC(=O)O)cc1` the figure was 0.04 µM.
Compound `CCCCCCCCCCC#CCOCc1cccc(CCC(=O)O)c1` yielded an IC50 of 0.32 µM.
Under `CCCCCCCCC#CCOCc1cccc(CCC(=O)O)c1` stands 10 µM; under `CCCCCCCCCCCCCOCc1ccc(CCC(=O)O)cc1`, above 10 µM.
With `CCCCCCC#CCOCc1cccc(CCC(=O)O)c1` the figure was above 10 µM.
With `CCCCCCCCCCCCCCC#CCOCc1ccc(C(=O)O)cc1` the figure was above 10 µM; with `CCCCCCCCCCC#CCOCc1ccc(CC(=O)O)cc1`, 0.05 µM.
In turn, `O=C(O)CCc1ccc(COCC#CCCCCc2ccccc2)cc1` yielded an IC50 of 5 µM.
Under `CCCCCCCC#CCOCc1ccc(C(=O)O)cc1` stands 6 µM; under `CCCCCCCCCC/C=C\COCc1ccc(CCC(=O)O)cc1`, 2.5 µM.
